Assays:
[1] = Reaction of electrophiles with CoASH, adduct formation monitored by LC-MS; format: physicochemical; details: for kforward, reaction with CoASH: 25 °C, pH 7.5 phosphate buffer, 2 mM each of CoASH and electrophile, 1 mM TCEP, 5% MeOH, same with and without 1.2 μM AANAT
Summary of the method: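 Uncatalyzed electrophile–CoASH reactions contained 5% MeOH for electrophile dissolution. CoASH adduct formation was followed over time by LC-MS. Rate constants came from global kinetic fitting of product accumulation. Upper and lower bounds were set within a 0.83 relative error threshold.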

[2] = tested on: melatonin receptors; details: cited from earlier work
[3] = cited from earlier work
[4] = tested on: sheep AANAT enzyme; details: truncated bisubstrate inhibitor versus 2; cited from earlier work
[5] = tested on: human AANAT enzyme; details: cited from earlier work
[6] = molecular target: AANAT (Ovis aries, UniProt Q29495); assay: AANAT enzymatic; format: biochemical, Ovis aries (sheep); details: for Fold less potent than 1 (AANAT IC50): relative to compound 1; for Inhibition of AANAT at 10 μM test compound concentration: sheep AANAT
AANAT, sequence (Q29495 whole entry): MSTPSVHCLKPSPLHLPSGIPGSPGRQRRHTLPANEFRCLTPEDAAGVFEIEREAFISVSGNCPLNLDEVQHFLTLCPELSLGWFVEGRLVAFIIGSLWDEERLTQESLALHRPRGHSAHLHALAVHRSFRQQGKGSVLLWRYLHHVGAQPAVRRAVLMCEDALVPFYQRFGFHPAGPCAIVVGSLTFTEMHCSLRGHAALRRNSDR

## O=C(CBr)NCCc1c[nH]c2ccccc12 [Compound 1, bromoacetyltryptamine, reference compound]
[1]; pH 6.8, absence of AANAT
  Second order rate constant, reaction with CoASH: 0.0218 M⁻¹ s⁻¹
[1]; pH 7.5
  Effect of AANAT on rate of reaction with CoASH: the same in the presence and absence of AANAT
[2]
  Selectivity against melatonin receptors: lack selectivity

## CC(C)(CO[P@@](=O)(O)O[P@@](=O)(O)OC[C@H]1O[C@@H](n2cnc3c(N)ncnc32)[C@H](O)[C@@H]1OP(=O)(O)O)[C@@H](O)C(=O)NCCC(=O)NCCSCC(=O)NCCc1c[nH]c2ccccc12 [Compound 2]
[3]
  Cell permeability: poor cell permeability

## CC(C)(COP(=O)(O)OP(=O)(O)OC[C@H]1O[C@@H](n2cnc3c(N)ncnc32)[C@H](O)[C@@H]1OP(=O)(O)O)[C@@H](O)C(=O)NCCC(=O)NCCSC(=O)NCCc1c[nH]c2ccccc12 [Compound 3a]
[4]
  Fold less potent than 2 (reported): 4 X

## O=C(CBr)NCCc1csc2ccc(O)cc12 [Compound 6]
[2]
  Selectivity against melatonin receptors: lack selectivity

## C=CC(=O)NCCc1csc2ccc(OC)cc12 [Compound 7]
[5]
  Fold less potent than bromoacetyl analog 5 (reported IC50): 40 X

## O=C(CBr)NCc1c[nH]c2ccccc12 [Compound 8]
[6]
  Fold less potent than 1 (AANAT IC50): 6 X

## O=C(CBr)NCCCc1c[nH]c2ccccc12 [Compound 9]
[6]
  Fold less potent than 1 (AANAT IC50): 6 X

## C=CC(=O)NCc1c[nH]c2ccccc12 [Compound 10]
[1]
  kforward, reaction with CoASH: 0.00026 M⁻¹ s⁻¹
[1]; pH 6.8, in the presence of enzyme
  Reaction rate with CoASH at pH 6.8 relative to pH 7.5: several times slower than at pH 7.5

## C=CC(=O)NCCc1c[nH]c2ccccc12 [Compound 11]
[6]
  Inhibition of AANAT at 10 μM test compound concentration: inactive
[1]
  kforward, reaction with CoASH: 0.000146 M⁻¹ s⁻¹

## C=CS(=O)(=O)NCc1c[nH]c2ccccc12 [Compound 12]
[6]
  Inhibition of AANAT at 10 μM test compound concentration: inactive
[1]
  kforward, reaction with CoASH: 0.00435 M⁻¹ s⁻¹

## C=CS(=O)(=O)NCCc1c[nH]c2ccccc12 [Compound 13]
[6]
  Inhibition of AANAT at 10 μM test compound concentration: inactive
[1]
  kforward, reaction with CoASH: 0.00183 M⁻¹ s⁻¹

From publication PMC11729038 (Bioorganic & medicinal chemistry letters, 2024)
